Measurements reported in ChEMBL document CHEMBL1772980, “Synthesis and evaluation of new furanyl and thiophenyl azoles as antileishmanial agents” (Eur J Med Chem, 2011).
Active and inactive are the calls of the source. No cut-off for these calls is given here.

Tests used:
[1] = system: Leishmania donovani; test: Antipromastigote activity against Leishmania donovani MHOM/IN/80/Dd8 promastigotes assessed as luciferase activity of viable cells at 20 uM after 72 hrs by luminometry; format: functional; conditions: MHOM/IN/80/Dd8, 72 h
Procedure, shortened: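 Late-log luciferase-transfected promastigotes were seeded at 5 × 10⁵ per well in medium 199 with parallel DMSO dilutions as controls. After incubation, a suspension aliquot was mixed 1:1 with Steady Glo reagent and luminescence read as RLU. Percentage inhibition = (N − n) × 100/N, where N is mean control RLU and n is mean treated RLU.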

[2] = system: Leishmania donovani; test: Antiamastigote activity against Leishmania donovani MHOM/IN/80/Dd8 amastigotes infected in mouse macrophage at 40 uM after 72 hrs by luciferase reporter gene assay; format: functional, organism-based
[3] = system: Leishmania donovani; test: Antiamastigote activity against Leishmania donovani MHOM/IN/80/Dd8 amastigotes infected in mouse macrophage after 72 hrs by luciferase reporter gene assay; format: functional, organism-based; conditions: MHOM/IN/80/Dd8, 72 h
Procedure, shortened: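 Mouse J-774A.1 macrophages were seeded at 4 × 10⁴ cells/well in RPMI-1640 with 10% foetal calf serum, 37 °C, CO₂, for 24 h. They were then infected with stationary-phase luciferase-expressing promastigotes at 4 × 10⁵/well. Compounds were added in dilutions starting from 40 and incubated 72 h at 37 °C. Medium was replaced by PBS plus Steady Glo, luminescence read as RLU, and IC50 fitted by four-parameter Hill regression.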

[4] = Cytotoxicity against mouse J774A1 cells assessed as cell viability after 72 hrs by MTT assay; format: cell-based, J774.A1
[5] = Selectivity index, ratio of CC50 for mouse J774A.1 cells to IC50 for Leishmania donovani MHOM/IN/80/Dd8 amastigotes; format: functional

Compound	inhibition at 20 µM [1]	inhibition [2]	IC50 [3]	CC50 at 72 h [4]	Selectivity Index [5]
Fc1ccc(COC(CCn2cncn2)c2cccs2)c(F)c1 (centres undefined)	92%	inactive			
Clc1ccc(COC(Cn2ccnc2)c2ccc(Cl)cc2Cl)c(Cl)c1 (centres undefined) [MICONAZOLE]	100%		6 µM	9.93 µM	1.66
Clc1cccc(COC(CCn2cncn2)c2cccs2)c1 (centres undefined)	80.6%		8.04 µM	15.6 µM	1.93
Clc1cccc(COC(CCn2cncn2)c2ccco2)c1 (centres undefined)	97.5%		7.36 µM	18.6 µM	3.17
Clc1cccc(COC(CCn2ccnc2)c2ccco2)c1 (centres undefined)	100%		3.04 µM	60.2 µM	19.8
Clc1ccc(Cl)c(COC(CCn2ccnc2)c2ccco2)c1 (centres undefined)	96%		4.03 µM	37.6 µM	7.15
Fc1ccc(F)c(COC(CCn2ccnc2)c2cccs2)c1 (centres undefined)	86.8%		7.35 µM	15.1 µM	2.05
Clc1ccc(Cl)c(COC(CCn2ccnc2)c2cccs2)c1 (centres undefined)	85.9%		6.75 µM	18 µM	2.66
Clc1cccc(COC(CCn2ccnc2)c2cccs2)c1 (centres undefined)	100%		5.14 µM	46 µM	8.93
CCCCCCCCCCCCCCCCOP(=O)([O-])OCC[N+](C)(C)C [MILTEFOSINE]	99.9%		13.4 µM	3.23 µM	0.24
Fc1ccc(F)c(COC(CCn2ccnc2)c2ccco2)c1 (centres undefined)	99%		5.35 µM	30.9 µM	5.77
Fc1ccc(COC(CCn2ccnc2)c2ccco2)c(F)c1 (centres undefined)	95.5%		4.2 µM	28.8 µM	6.86
Clc1ccc(COC(CCn2cncn2)c2cccs2)c(Cl)c1 (centres undefined)	97.1%	inactive			
Fc1ccc(COC(CCn2cncn2)c2ccco2)c(F)c1 (centres undefined)	90.5%	inactive			
Clc1ccc(Cl)c(COC(CCn2cncn2)c2ccco2)c1 (centres undefined)	94.5%		9.39 µM	28.9 µM	3.08
Clc1ccc(COC(CCn2cncn2)c2ccco2)c(Cl)c1 (centres undefined)	97.8%	inactive			
Clc1ccc(Cl)c(COC(CCn2cncn2)c2cccs2)c1 (centres undefined)	97.3%	inactive			
Fc1ccc(F)c(COC(CCn2cncn2)c2ccco2)c1 (centres undefined)	98.5%	inactive			
Fc1ccc(COC(CCn2ccnc2)c2cccs2)c(F)c1 (centres undefined)	90.6%		7.81 µM	34.4 µM	4.4
Clc1ccc(COC(CCn2ccnc2)c2ccco2)c(Cl)c1 (centres undefined)	91.8%		5.15 µM	56.2 µM	10.9
Fc1ccc(F)c(COC(CCn2cncn2)c2cccs2)c1 (centres undefined)	94.8%	inactive			
Clc1ccc(COC(CCn2ccnc2)c2cccs2)c(Cl)c1 (centres undefined)	87.8%		5.26 µM	29.7 µM	5.65
